# FGF22 binding = FGF22 (human) thermal shift binding; Q9HCT0; recombinant FGF22 thermal shift, SYPRO orange fluorescence; percent of sucrose octasulfate shift, DMSO zero; activity (Tm shift, normalised), % at 9.99 µM; 1.5% of 340,000 active; AID 651658;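 active = mean Tm shift, scaled 0 neutral to 100 positive control, at about 1.3% or above, every replicate too, limit read from the data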
# Target sequence (Q9HCT0 whole entry, looked up): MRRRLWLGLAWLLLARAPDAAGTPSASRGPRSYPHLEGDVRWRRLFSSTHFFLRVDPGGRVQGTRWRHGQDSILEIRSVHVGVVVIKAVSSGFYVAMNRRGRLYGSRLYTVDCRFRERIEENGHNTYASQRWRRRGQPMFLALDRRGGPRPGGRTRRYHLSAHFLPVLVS
# ZTA DNA inh = ZTA (EBV) inhibition in EBNA-1 counter-screen | P03206 | ZTA-DNA binding, fluorescence polarization | inhibition, % at 11 µM | 0.15% of 320,000 active | AID 2234; in the data active = inhibition above about 33%
# Target sequence (P03206 whole entry, looked up): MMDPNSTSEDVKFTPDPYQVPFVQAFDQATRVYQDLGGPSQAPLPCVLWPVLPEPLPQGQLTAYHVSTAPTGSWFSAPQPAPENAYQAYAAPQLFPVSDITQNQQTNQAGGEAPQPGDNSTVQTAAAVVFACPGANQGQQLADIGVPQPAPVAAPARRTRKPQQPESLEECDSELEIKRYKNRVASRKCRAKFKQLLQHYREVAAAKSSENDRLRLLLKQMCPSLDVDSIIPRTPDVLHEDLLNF
# NS3 helicase inh = blocks Hepatitis C virus NS3 helicase unwinding; 0.56% of 290,000 active; AID 1800; inhibition, % at 10.9 µM; NS3 helicase DNA unwinding, Cy5 molecular beacon fluorescence;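 active = inhibition above the mean of all tested compounds plus 3 SD, set per campaign, cut at about 35% in these data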;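 note: 0% = DMSO wells and 100% = thioflavine S control wells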
#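 assay system = NS3 helicase fragment of HCV | buffer or medium = MOPS pH 6.5, MgCl2, DTT, Tween20, BSA | timing = 60 min unwinding reaction at 25 °C after ATP addition | signal = Cy5 beacon fluorescence read at start and 1 h | read-out basis = % inhibition of unwinding | control set = low DMSO, high thioflavine S at 110 µM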
# FID counter = counter-screen for HCV NS3 helicase inhibitors: DNA intercalator displacement; AID 1845; inhibition, % at 7.9 µM; DNA fluorescent intercalator displacement, fluorescence; 0.17% of 290,000 active; in the data active = inhibition above about 37%;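 note: 0% = vehicle and 100% = reference compound; higher means more ethidium bromide displaced from hairpin DNA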
# EBNA-1 inh = blocks EBNA-1 binding to DNA | EBNA-1 DNA binding, fluorescence polarization | 0.34% of 300,000 active | inhibition, % at 14.8 µM | AID 1950; in the data active = inhibition above about 28%
# NR3A LBD binder = NR3A (human) ligand-binding domain modulation; Tm shift relative to glycine control, % at 25 µM; 2.5% of 340,000 active; NR3A LBD differential scanning fluorimetry, Tm shift; 0% = protein alone, 100% = glycine-bound protein; AID 1259313;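 active = melting temperature shift of at least 10% of the positive control shift, at one fixed dose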
# EBNA-1 confirm = EBNA-1 (EBV) inhibition, confirmation; 35% of 830 active; shares compounds with EBNA-1 inh; inhibition, % at 14.8 µM; Recombinant EBNA-1 DBD, Cy5-DNA fluorescence polarization;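 active = mean inhibition across replicates above a set limit taken from the earlier primary screen, cut at about 28% in these data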;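 note: plate controls were EBNA-1 protein with DMSO for no effect and wells lacking EBNA-1 for full effect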
# ZTA counter trip = blocks Epstein-Barr virus ZTA in triplicate, EBNA-1 counter-screen. shares compounds with EBNA-1 inh. Zta-ZRE DNA binding, Cy5 fluorescence polarization. inhibition, % at 11.1 µM. 830 tested, under 10 active. AID 2328;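 active = mean inhibition over triplicates above a set limit taken from the primary EBNA-1 screen, cut at about 37% in these data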;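 note: purified full length Zta protein with Cy5 labeled ZRE DNA probe; 0% = Zta with DMSO and 100% = wells lacking Zta protein; inhibitors lower polarization by freeing the labeled DNA probe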
# * = called active by the depositor; · = no result given. A selection: hits, their analogues and other compounds. The true share with any hit is near 3.6%.
SMILES,FGF22 binding,ZTA DNA inh,NS3 helicase inh,FID counter,EBNA-1 inh,NR3A LBD binder,EBNA-1 confirm,ZTA counter trip
Cc1nn(Cc2ccccc2)c(C)c1NC(=O)c1cc(-c2ccc3c(c2)OCO3)on1,·,-12.9,2.2,-2.3,42.0*,2.9,42.5*,3.5
Cc1cc(C)c2cccc(NC(=S)NC(=O)c3ccccc3)c2n1,·,2.4,6.3,-0.8,34.2*,-1.1,27.7*,4.8
CC1=CC2=NC(=O)/C(=C\c3cn(C)c4ccccc34)C(=N)N2O1,0.4,-9.9,-2.8,-14.4,39.6*,-1.5,90.5*,1.8
c1cc2ccc3ccc(-n4cnnn4)c4ccc(c1)c2c34,·,27.4,-0.2,-3.7,34.4*,-0.4,35.5*,22.4
O=[N+]([O-])c1ccc(C[n+]2cc(-c3ccccc3)n3c2CCCCC3)cc1,0.4,7.2,6.5,9.5,-14.7,-1.3,·,·
O=C(Nc1cccc(F)c1)c1ccc(-c2ccccc2C(F)(F)F)o1,0.1,·,-3.1,-12.2,·,·,·,·
O=C(Nc1nnc(CSCc2ccc(F)cc2)s1)c1cccc([N+](=O)[O-])c1,·,13.7,6.7,-4.0,0.7,8.7,·,·
C[C@H](CO)N1C[C@H](C)[C@H](CN(C)Cc2ccc3c(c2)OCO3)Oc2ccc(NS(=O)(=O)c3cccs3)cc2C1=O,0.0,·,·,·,·,·,·,·
O=C(Nc1ccc2oc(=O)ccc2c1)c1ccccc1[N+](=O)[O-],0.2,7.8,18.2,-2.3,-0.3,-1.0,·,·
O=[N+]([O-])c1ccc(C[n+]2cc(-c3ccc(Cl)c(Cl)c3)n3c2CCCCC3)cc1,0.2,-6.0,-47.2,27.7,33.1*,-1.2,0.1,10.3
CCCOc1cccc(-c2nnc(N)s2)c1,·,-10.3,7.7,-1.2,33.3*,-0.7,-6.1,4.6
O=C(Cn1nc(C(=O)O)c2ccccc2c1=O)Nc1nc(-c2ccccc2)cs1,-0.1,-1.8,-3.2,-5.1,31.5*,-0.5,30.2*,0.6
CCOC(=O)C(Cc1ccc(NC(=O)/C(=C/c2ccccc2)NC(=O)c2ccccc2)cc1)N1C(=O)c2ccccc2C1=O (configuration not stated),·,9.9,-1.7,-20.6,40.6*,-2.5,11.2,8.4
COC(=O)/C=C1/SC(=Nc2ccc(Cl)c(Cl)c2)NC1=O,0.0,-1.9,-1.5,-0.1,40.7*,17.7*,-7.9,-10.3
COCCCn1c(=O)/c(=C\c2ccccc2OC(F)F)s/c1=C(/C#N)C(=O)NC(C)C,·,-7.4,-16.0,4.2,4.9,-7.9,·,·
COc1ccc2c3c([nH]c2c1)[C@@H](CO)N(Cc1cccnc1)CC31CN(C(=O)CN(C)C)C1,-0.2,·,·,·,·,·,·,·
CO[C@H]1CN(C)C(=O)c2ccc(NC(=O)NC(C)C)cc2OC[C@@H](C)N(C(=O)CC2CC2)C[C@@H]1C,-0.2,·,·,·,·,·,·,·
O=S(=O)(c1cccc(F)c1)N1CC[C@@H]2[C@H](CO)Nc3ccc(-c4cccc(F)c4)cc3[C@@H]21,-0.3,·,·,·,·,·,·,·
COc1ccc2c(c1)[nH]c1c(=O)n(Cc3ccco3)cnc12,·,5.0,-2.5,-0.6,37.2*,-0.7,-1.9,-12.6
COc1ccc(C(=O)Nc2ccccc2-c2nnn(CC(=O)NCc3ccco3)n2)cc1,·,1.7,1.3,-3.2,54.3*,2.1,15.3,5.8
COc1ccc(NC(=O)Nc2ccccc2F)cc1Cl,0.0,-22.1,1.2,2.9,88.8*,20.3*,22.1,13.6
CCOC(=O)c1sc(N)nc1-c1ccccc1,-0.2,9.6,1.7,-5.0,3.0,-0.6,·,·
CC1(C)CC(=O)/C(=C(\O)CCCN2C(=O)c3ccccc3C2=O)C(=NCC(=O)O)C1,42.7,-2.3,5.2,-0.2,-3.5,-4.0,·,·
Cn1cc(CN2CCC(C(=O)Nc3cccc(-c4cccc(F)c4)c3)CC2)cn1,-0.1,4.6,-35.5,26.0,8.6,-2.6,·,·
CCNC(=O)Nc1ccc2c(c1)C(=O)N(C)[C@H]1CC[C@H](CC(=O)N[C@H](C)c3ccccc3)O[C@H]1CO2,-0.1,·,·,·,·,·,·,·

# Bioassay records as filed in PubChem BioAssay.
